Measurements as given in ChEMBL document CHEMBL1212805, “Evaluation of WLBU2 peptide and 3-O-octyl-sn-glycerol lipid as active ingredients for a topical microbicide formulation targeting Chlamydia trachomatis” (Antimicrob Agents Chemother, 2010).
Active and inactive are the calls of the source.

Key:
[1] = Cytotoxicity against mouse McCoy cells after 48 hrs at =<60 uM by MTT assay; assay type: cell-based
Outline: (§1)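 Cytotoxicity was tested by running the MCC procedure without inoculum: compound diluted in half with SPG, then diluted 1:40 onto McCoy monolayers and incubated 48 h at 37°C. Read-out by Alamar Blue, MTT and LDH kits. SPG served as negative control and Triton X-100 as positive control. Nontoxic was defined as <10% toxicity in all methods.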

[2] = Cytotoxicity against mouse McCoy cells after 48 hrs at =<60 uM by almar blue assay; assay type: cell-based; outline: as §1
Chlamydia trachomatis [3] = assay: Antibacterial activity against Chlamydia trachomatis serovar L2 at 50 uM after 5 mins relative to control; assay type: functional; settings: serovar L2, 5 min
Outline: (§2)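 Serovar L2 EBs (5 × 10⁶ IFU/ml in SPG, pH 7.5) mixed 1:1 with ten 2-fold SPG dilutions (final 50 μM top peptide, 25 mM lipid), exposed 5 or 120 min, diluted 1:40, plated on McCoy cells; fixed with methanol after 36–48 h, anti-LPS/FITC stained. Triplicate wells, three fields each, three independent days; percent inhibition versus no-drug control ± SD.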

Chlamydia trachomatis [4] = assay: Antibacterial activity against Chlamydia trachomatis serovar L2 at 50 uM after 120 mins relative to control; assay type: functional; settings: serovar L2, 2 h; outline: as §2
Chlamydia trachomatis [5] = assay: Antibacterial activity against Chlamydia trachomatis serovar D at 60.0 - 3.75 uM after 5 mins by MCC assay in presence of simulated vaginal fluid relative to control; assay type: functional, organism-based
Outline: (§3)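 C. trachomatis serovar EBs (5 × 10⁶ IFU/ml) diluted in 100% VFS (zinc-free for SFS), 100% SFS or 10% HSA, mixed 1:1 with five 4-fold SPG dilutions (final 60 μM/30 mM top; 50% VFS, 50% SFS, 5% HSA). After 5 or 120 min, diluted 1:40, inoculated onto McCoy monolayers. Inclusions stained with anti-LPS/FITC after 36–48 h. Inhibition versus no-drug control in the same fluid; MCC is complete inhibition.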

Chlamydia trachomatis [6] = assay: Antibacterial activity against Chlamydia trachomatis serovar D at 60.0 - 3.75 uM after 120 mins by MCC assay in presence of simulated vaginal fluid relative to control; assay type: functional, organism-based; outline: as §3
Chlamydia trachomatis [7] = assay: Antibacterial activity against Chlamydia trachomatis serovar D at 60.0 - 3.75 uM after 5 mins by MCC assay in presence of simulated seminal fluid relative to control; assay type: functional, organism-based; outline: as §3
Chlamydia trachomatis [8] = assay: Antibacterial activity against Chlamydia trachomatis serovar D at 60.0 - 3.75 uM after 120 mins by MCC assay in presence of simulated seminal fluid relative to control; assay type: functional, organism-based; outline: as §3
Chlamydia trachomatis [9] = assay: Antibacterial activity against Chlamydia trachomatis serovar D at 60.0 - 3.75 uM after 5 mins by MCC assay in presence of human serum albumin relative to control; assay type: functional, organism-based; outline: as §3
Chlamydia trachomatis [10] = assay: Antibacterial activity against Chlamydia trachomatis serovar D at 60.0 - 3.75 uM after 120 mins by MCC assay in presence of human serum albumin relative to control; assay type: functional, organism-based; outline: as §3
Chlamydia trachomatis [11] = assay: Antibacterial activity against Chlamydia trachomatis serovar E at 60.0 - 3.75 uM after 5 mins by MCC assay in presence of simulated vaginal fluid relative to control; assay type: functional, organism-based; outline: as §3
Chlamydia trachomatis [12] = assay: Antibacterial activity against Chlamydia trachomatis serovar E at 60.0 - 3.75 uM after 120 mins by MCC assay in presence of simulated vaginal fluid relative to control; assay type: functional, organism-based; outline: as §3
Chlamydia trachomatis [13] = assay: Antibacterial activity against Chlamydia trachomatis serovar E at 60.0 - 3.75 uM after 5 mins by MCC assay in presence of simulated seminal fluid relative to control; assay type: functional, organism-based; outline: as §3
Chlamydia trachomatis [14] = assay: Antibacterial activity against Chlamydia trachomatis serovar E at 60.0 - 3.75 uM after 120 mins by MCC assay in presence of simulated seminal fluid relative to control; assay type: functional, organism-based; outline: as §3
Chlamydia trachomatis [15] = assay: Antibacterial activity against Chlamydia trachomatis serovar E at 60.0 -3.75 uM after 5 mins by MCC assay in presence of human serum albumin relative to control; assay type: functional, organism-based; outline: as §3
Chlamydia trachomatis [16] = assay: Antibacterial activity against Chlamydia trachomatis serovar E at 60.0 -3.75 uM after 120 mins by MCC assay in presence of human serum albumin relative to control; assay type: functional, organism-based; outline: as §3
Chlamydia trachomatis [17] = assay: Antibacterial activity against Chlamydia trachomatis serovar L2 at 60.0 - 3.75 uM after 5 mins by MCC assay in presence of simulated vaginal fluid relative to control; assay type: functional, organism-based
Outline: (§4)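 McCoy monolayers seeded 5 × 10⁴ cells/well the day before. Five 4-fold dilutions in SPG (from 120 μM, 60 μM final) mixed 1:1 with EBs (5 × 10⁶ IFU/ml) in VFS, SFS or HSA, giving final 50% VFS, 50% SFS or 5% HSA. After exposure, mix diluted 1:40 in SPG, then inoculated. Inhibition is relative to a no-drug control in the same fluid and exposure time.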

Chlamydia trachomatis [18] = assay: Antibacterial activity against Chlamydia trachomatis serovar L2 at 60.0 - 3.75 uM after 120 mins by MCC assay in presence of simulated vaginal fluid relative to control; assay type: functional, organism-based; outline: as §3
Chlamydia trachomatis [19] = assay: Antibacterial activity against Chlamydia trachomatis serovar L2 at 60.0 -3.75 uM after 5 mins by MCC assay in presence of simulated seminal fluid relative to control; assay type: functional, organism-based; outline: as §4
Chlamydia trachomatis [20] = assay: Antibacterial activity against Chlamydia trachomatis serovar L2 at 60.0 -3.75 uM after 120 mins by MCC assay in presence of simulated seminal fluid relative to control; assay type: functional, organism-based; outline: as §4
Chlamydia trachomatis [21] = assay: Antibacterial activity against Chlamydia trachomatis serovar L2 at 60.0 - 3.75 uM after 5 mins by MCC assay in presence of human serum albumin relative to control; assay type: functional, organism-based; outline: as §4
Chlamydia trachomatis [22] = assay: Antibacterial activity against Chlamydia trachomatis serovar L2 at 60.0 - 3.75 uM after 120 mins by MCC assay in presence of human serum albumin relative to control; assay type: functional, organism-based; outline: as §3
Chlamydia trachomatis [23] = assay: Antibacterial activity against Chlamydia trachomatis serovar D at 3.75 uM at pH 4 after 120 mins by MCC assay in presence of sucrose- phosphate-glutamate buffer; assay type: functional, organism-based
Outline: (§5)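 Compounds and EBs were each diluted in SPG at pH 4, 5.5, 7 or 8 and mixed 1:1, so exposure pH was constant. Five 4-fold dilutions were used (top 60 μM peptide, 30 mM lipid). After 5 or 120 min, the mix was diluted 1:40 in pH 7.5 SPG and plated on McCoy cells. Inclusion counts were compared with a no-drug control at the same pH and time.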

Chlamydia trachomatis [24] = assay: Antibacterial activity against Chlamydia trachomatis serovar D at 3.75 uM at pH 7 after 120 mins by MCC assay in presence of sucrose-phosphate-glutamate buffer relative to contro; assay type: functional, organism-based; outline: as §5
Chlamydia trachomatis [25] = assay: Antibacterial activity against Chlamydia trachomatis serovar L2 at 3.75 uM at pH 4 after 120 mins by MCC assay in presence of sucrose-phosphate-glutamate buffer relative to control; assay type: functional, organism-based; outline: as §5
Chlamydia trachomatis [26] = assay: Antibacterial activity against Chlamydia trachomatis serovar L2 at => 3.13 uM after 120 mins relative to control; assay type: functional
Chlamydia trachomatis [27] = assay: Antibacterial activity against Chlamydia trachomatis serovar L2 at => 3.13 uM after 5 mins relative to control; assay type: functional
Chlamydia trachomatis [28] = assay: Antibacterial activity against Chlamydia trachomatis serovar D at 15 uM at pH 4 after 120 mins by MCC assay in presence of sucrose- phosphate-glutamate buffer; assay type: functional, organism-based; outline: as §5
Chlamydia trachomatis [29] = assay: Antibacterial activity against Chlamydia trachomatis serovar D at 15 uM at pH 7 after 120 mins by MCC assay in presence of sucrose- phosphate-glutamate buffer; assay type: functional, organism-based; outline: as §5
Chlamydia trachomatis [30] = assay: Antibacterial activity against Chlamydia trachomatis serovar D at 15 uM at pH 7 after 120 mins by MCC assay in presence of sucrose-phosphate-glutamate buffer relative to contro; assay type: functional, organism-based; outline: as §5
Chlamydia trachomatis [31] = assay: Antibacterial activity against Chlamydia trachomatis serovar L2 at 15 uM at pH 7 after 120 mins by MCC assay in presence of sucrose-phosphate-glutamate buffer relative to control; assay type: functional, organism-based; outline: as §5
Chlamydia trachomatis [32] = assay: Antibacterial activity against Chlamydia trachomatis serovar L2 at 3.75 uM at pH 7 after 120 mins by MCC assay in presence of sucrose-phosphate-glutamate buffer relative to control; assay type: functional, organism-based; outline: as §5

H-RRWVRRVRRWVRRVVRVVRRWVRR-OH
Activity [1]: Non-toxic | Activity [2]: Non-toxic | inhibition at 50 µM (Chlamydia trachomatis [3]): 89.3% | inhibition at 50 µM (Chlamydia trachomatis [4]): 99.9% | Activity (Chlamydia trachomatis [5]): inactive | Activity (Chlamydia trachomatis [6]): inactive | Activity (Chlamydia trachomatis [7]): inactive | Activity (Chlamydia trachomatis [8]): inactive | Activity (Chlamydia trachomatis [9]): inactive | Activity (Chlamydia trachomatis [10]): inactive | Activity (Chlamydia trachomatis [11]): inactive | Activity (Chlamydia trachomatis [12]): inactive | Activity (Chlamydia trachomatis [13]): inactive | Activity (Chlamydia trachomatis [14]): inactive | Activity (Chlamydia trachomatis [15]): inactive | Activity (Chlamydia trachomatis [16]): inactive | Activity (Chlamydia trachomatis [17]): inactive | Activity (Chlamydia trachomatis [18]): inactive | Activity (Chlamydia trachomatis [19]): inactive | Activity (Chlamydia trachomatis [20]): inactive | Activity (Chlamydia trachomatis [21]): inactive | Activity (Chlamydia trachomatis [22]): inactive | Activity (Chlamydia trachomatis [23]): inactive | Activity (Chlamydia trachomatis [24]): inactive | Activity (Chlamydia trachomatis [25]): inactive | Activity (Chlamydia trachomatis [26]): >97% | Activity (Chlamydia trachomatis [27]): >56% | Activity (Chlamydia trachomatis [28]): inactive | Activity (Chlamydia trachomatis [29]): inactive | Activity (Chlamydia trachomatis [30]): inactive | Activity (Chlamydia trachomatis [31]): inactive | Activity (Chlamydia trachomatis [32]): inactive
